Converted amounts (≈) assume the structure as drawn.
What was measured:
Type in all cases: functional
Oryctolagus cuniculus [1] = organism: Oryctolagus cuniculus; assay: Minimum inhibitory concentration required to reduce virus induced cytopathogenicity in primary rabbit kidney cell cultures by 50% against HSV-2 (G)
Method in brief: (§1)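 Primary rabbit kidney cell cultures infected with HSV-1 strains KOS, McIntyre or F, or HSV-2 strains Lyons, G or 196. Antiviral assays ran 3–4 days, with inhibition of virus-induced cytopathogenicity as the read-out. Cytotoxicity was checked as microscopically visible change in normal cell morphology, up to 400 µg/mL.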

Oryctolagus cuniculus [2] = organism: Oryctolagus cuniculus; assay: Minimum inhibitory concentration required to reduce virus induced cytopathogenicity in primary rabbit kidney cell cultures by 50% against HSV-2 ([…]); method in brief: as §1
Oryctolagus cuniculus [3] = organism: Oryctolagus cuniculus; assay: Minimum inhibitory concentration required to reduce virus induced cytopathogenicity in primary rabbit kidney cell cultures by 50% against Vaccinia virus
Oryctolagus cuniculus [4] = organism: Oryctolagus cuniculus; assay: Minimum inhibitory concentration required to reduce virus induced cytopathogenicity in primary rabbit kidney cell cultures by 50% against Vesicular stomatitis virus
Oryctolagus cuniculus [5] = organism: Oryctolagus cuniculus; assay: Minimum inhibitory concentration required to reduce virus induced cytopathogenicity in primary rabbit kidney cell cultures by 50% against HSV-1 ((KOS); method in brief: as §1
Oryctolagus cuniculus [6] = organism: Oryctolagus cuniculus; assay: Minimum inhibitory concentration required to reduce virus induced cytopathogenicity in primary rabbit kidney cell cultures by 50% against HSV-1 (F); method in brief: as §1
Oryctolagus cuniculus [7] = organism: Oryctolagus cuniculus; assay: Minimum inhibitory concentration required to reduce virus induced cytopathogenicity in primary rabbit kidney cell cultures by 50% against HSV-1 (McIntyre); method in brief: as §1
Oryctolagus cuniculus [8] = organism: Oryctolagus cuniculus; assay: Minimum inhibitory concentration required to reduce virus induced cytopathogenicity in primary rabbit kidney cell cultures by 50% against HSV-2 (196); method in brief: as §1

SMILES	MIC (Oryctolagus cuniculus [1])	MIC (Oryctolagus cuniculus [2])	MIC (Oryctolagus cuniculus [3])	MIC (Oryctolagus cuniculus [4])	MIC (Oryctolagus cuniculus [5])	MIC (Oryctolagus cuniculus [6])	MIC (Oryctolagus cuniculus [7])	MIC (Oryctolagus cuniculus [8])
Cl.NCCC(=O)OCCOCn1cnc2c(O)nc(N)nc21	0.15 µg/mL	0.1 µg/mL	100 µg/mL	> 400 µg/mL	0.2 µg/mL	0.5 µg/mL	0.4 µg/mL	0.1 µg/mL
O=c1[nH]c(=O)n([C@H]2C[C@H](O)[C@@H](CO)O2)cc1/C=C/Br [BRIVUDINE]	0.8 µg/mL (≈ 2.4 µM)	1 µg/mL (≈ 3 µM)	4 µg/mL (≈ 12 µM)	> 400 µg/mL	0.01 µg/mL (≈ 0.03 µM)	0.01 µg/mL (≈ 0.03 µM)	0.01 µg/mL (≈ 0.03 µM)	4 µg/mL (≈ 12 µM)
CC(N)C(=O)OCCOCn1cnc2c(O)nc(N)nc21.Cl (stereo not drawn)	0.2 µg/mL	0.07 µg/mL	70 µg/mL	> 400 µg/mL	0.4 µg/mL	0.4 µg/mL	0.4 µg/mL	0.1 µg/mL
Cl.NCC(=O)OCCOCn1cnc2c(O)nc(N)nc21	0.08 µg/mL	0.04 µg/mL	125 µg/mL	> 400 µg/mL	0.1 µg/mL	0.1 µg/mL	0.1 µg/mL	0.07 µg/mL
Nc1nc2c(ncn2COCCO)c(=O)[nH]1 [ACYCLOVIR]	0.06 µg/mL (≈ 0.266 µM)	0.04 µg/mL (≈ 0.178 µM)	80 µg/mL (≈ 355 µM)	> 400 µg/mL	0.08 µg/mL (≈ 0.355 µM)	0.09 µg/mL (≈ 0.4 µM)	0.1 µg/mL (≈ 0.444 µM)	0.06 µg/mL (≈ 0.266 µM)
[N-]=[N+]=NCC(=O)OCCOCn1cnc2c(O)nc(N)nc21	0.07 µg/mL (≈ 0.227 µM)	0.04 µg/mL (≈ 0.13 µM)	150 µg/mL (≈ 487 µM)	–	0.1 µg/mL (≈ 0.324 µM)	0.1 µg/mL (≈ 0.324 µM)	0.1 µg/mL (≈ 0.324 µM)	0.07 µg/mL (≈ 0.227 µM)
O=c1[nH]c(=O)n([C@H]2C[C@H](O)[C@@H](CO)O2)cc1I [IDOXURIDINE]	0.2 µg/mL (≈ 0.565 µM)	0.2 µg/mL (≈ 0.565 µM)	0.1 µg/mL (≈ 0.282 µM)	> 400 µg/mL	0.15 µg/mL (≈ 0.424 µM)	0.15 µg/mL (≈ 0.424 µM)	0.2 µg/mL (≈ 0.565 µM)	0.4 µg/mL (≈ 1.13 µM)
Nc1nc(O)c2ncn(COCCOC(=O)CCC(=O)[O-])c2n1.[Na+]	0.8 µg/mL	0.5 µg/mL	> 400 µg/mL	> 400 µg/mL	0.7 µg/mL	0.7 µg/mL	0.5 µg/mL	0.4 µg/mL

— ChEMBL document CHEMBL1122219, “Synthesis and antiviral activity of water-soluble esters of acyclovir [9-[(2-hydroxyethoxy)methyl]guanine]” (1983)
